The text below walks through data of publication PMC4279188 (Theranostics, 2015).

One data set deals with Akt. The data set is described as follows: Western blot of HUVECs, phosphorylated Akt. To be noted: co-treatment with PEG-Ex4. The format is cell-based, human. In short, it runs like this:
(§1)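 HUVEC lysates were prepared in RIPA buffer and protein was quantified by BCA. Proteins were resolved by SDS-PAGE and transferred to nitrocellulose, then blocked in 5% milk. Blots were probed overnight at 4 °C with anti-VEGF or anti-pAkt plus anti-β-actin, followed by secondary antibodies. Detection was by chemiluminescence on X-ray film. pAkt blots were stripped at 50 °C for 30 min and reprobed for total Akt. Data are mean ± SEM.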
(In general: A western blot detects proteins with antibodies after separation by electrophoresis.)

A further data set relates to VEGF. The data set is described as follows: Western blot of HUVECs, VEGF. It counts as cell-based, human. The conditions noted are these: co-treatment with PEG-Ex4. In short, it runs like this:
as §1

The conditions of data set [1]: breakdown by dipeptidyl peptidase-4 (DPP4); no reference given for the value; cited from earlier work.

exendin-4(9-39): the “effect of PEG-Ex4 on p-Akt in HUVECs, inhibition by co-treatment” value in the data set on Akt is given as “abolished the effect of PEG-Ex4 on p-Akt”. Moreover, the “effect of PEG-Ex4 on VEGF expression in HUVECs, inhibition by co-treatment” value in the data set with VEGF was “abolished”.

As to `O=c1cc(N2CCOCC2)oc2c(-c3ccccc3)cccc12` [LY294002], in the data set with Akt, the “effect of PEG-Ex4 on p-Akt in HUVECs, inhibition by co-treatment” value is given as “abolished the effect of PEG-Ex4 on p-Akt”. Moreover, the “effect of PEG-Ex4 on VEGF expression in HUVECs, inhibition by co-treatment” value in the data set on VEGF was “abolished”.

With glucagon-like peptide-1 [GLP-1], in data set [1], the “half-life, in words” value is “a few minutes”.
